How the values were obtained:
[1] = Cytotoxicity against human Hep2 cells assessed as reduction in cell viability after 5 days by CCK-8 assay; assay type: cell-based; details: HEp-2 cells
Method in brief: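 Uninfected HEp-2 cells (6000/well) were incubated 5 days with serially diluted compound. Viability was read by CCK-8, and CC50 is the concentration toxic to 50% of cells.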

[2] = Antiviral activity against Human respiratory syncytial virus A strain Long infected in human Hep2 cells assessed as reduction in virus induced cytopathic effect in presence of 10% FBS after 5 days by CCK-8 assay; assay type: functional, cell-based; details: HEp-2, 120 h
Method in brief: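 HEp-2 cells seeded at 6000/well and infected the next day at MOI 0.02, a dose that gives about 90% CPE by day 5. Serial compound dilutions were present throughout, in standard medium with 10% FBS. Viability was read by CCK-8 at day 5, and EC50 is the concentration that cuts CPE by 50%.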

[3] = Therapeutic index, ratio of CC50 of human Hep2 cells to EC50 for antiviral activity against human respiratory syncytial virus long strain infected in human Hep2 cells after 5 days by CCK-8 assay; assay type: toxicity, cell-based; details: HEp-2 cells, read-out: Ratio CC50/EC50
Method in brief: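 TI is CC50 over EC50. CC50 comes from uninfected HEp-2 cells; EC50 from 50% reduction of RSV Long CPE in HEp-2 cells (MOI 0.02, 5 days). Both were read by CCK-8 viability.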

[4] = AUC (0 to 24 hrs) in Wistar-Han rat at 10 mg/kg, po administered as single dose via gavage and measured up to 24 hrs by LC/MS/MS analysis; assay type: ADME, organism-based; set-up: dose 10 mg/kg, time < 24 hr, route oral; details: in vivo
Method in brief: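 Single-dose PK in male Wistar-Han rats at 2 mg/kg iv or 10 mg/kg po, as a solution in 5% DMSO, 40% PEG400 and 55% 0.9% sodium chloride.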

[5] = Plasma clearance in Wistar-Han rat at 2 mg/kg, iv or 10 mg/kg, po administered as single dose via gavage and measured up to 24 hrs by LC/MS/MS analysis; assay type: ADME, organism-based
Method in brief: (§1)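 Male Wistar-Han rats, single dose, 2 mg/kg iv and 10 mg/kg po, run by standard procedures.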

[6] = Half-life in Wistar-Han rat at 2 mg/kg, iv administered as single dose and measured up to 24 hrs by LC/MS/MS analysis; assay type: ADME, organism-based; details: in vivo; method in brief: as §1
[7] = Volume of distribution at steady state in Wistar-Han rat at 2 mg/kg, iv or 10 mg/kg, po administered as single dose via gavage and measured up to 24 hrs by LC/MS/MS analysis; assay type: ADME, organism-based; details: in vivo, read-out: Vdss; method in brief: as §1
[8] = Oral bioavailability in Wistar-Han rat at 10 mg/kg administered as single dose via gavage and measured up to 24 hrs by LC/MS/MS analysis; assay type: ADME, organism-based; details: in vivo; method in brief: as §1

SMILES	CC50 at 120 h [1]	EC50 [2]	selectivity ratio at 120 h [3]	AUC(0-t) at 24 h [4]	clearance [5]	half-life [6]	Vd [7]	bioavailability [8]
COc1cccc2c1S(=O)(=O)CCN(c1cc(NCC3(N)COC3)c3cc(C)ccc3n1)C2	> 100000 nM	350 nM	> 286	–	–	–	–	–
NC1(CNc2nc(N3CCS(=O)(=O)c4ccccc4C3)nc3ccccc23)COC1	> 100000 nM	20 nM	> 5000	–	–	–	–	–
Cc1ccc2c(c1)S(=O)(=O)CCN(c1cc(NCC3(N)COC3)c3ccccc3n1)C2	95000 nM	74 nM	1280	–	–	–	–	–
Cc1ccc2nc(N3CCS(=O)(=O)c4c(F)cccc4C3)cc(NCC3(N)COC3)c2c1	35000 nM	3 nM	11700	–	–	–	–	–
COc1ccc2c(c1)CN(c1cc(NCC3(N)COC3)c3cc(C)ccc3n1)CCS2(=O)=O	90000 nM	3 nM	30000	–	–	–	–	–
NC1(CNc2cc(N3CCS(=O)(=O)c4ccccc4C3)cc3ccccc23)COC1	71000 nM	> 31600 nM	< 2	–	–	–	–	–
Cc1ccc2nc(N3CCS(=O)(=O)c4ccc(F)cc4C3)cc(NCC3(N)COC3)c2c1	93000 nM	72 nM	1290	–	–	–	–	–
Cc1ccc2nc(N3CCS(=O)(=O)c4ccccc4C3)nc(NCC3(N)CC3)c2c1	13000 nM	4 nM	3250	–	–	–	–	–
Cc1ccc2nc(N3CCS(=O)(=O)c4ccccc4C3)cc(NCC3(N)COC3)c2c1	> 100000 nM	2 nM	> 50000	442 ng·h/mL	51 mL/min/kg	1.7 h	4.1 L/kg	13%
Cc1ccc2nc(N3CCS(=O)(=O)c4cc(F)ccc4C3)cc(NCC3(N)COC3)c2c1	79000 nM	10 nM	7900	–	–	–	–	–
COc1ccc2c(c1)S(=O)(=O)CCN(c1cc(NCC3(N)COC3)c3ccccc3n1)C2	> 100000 nM	8 nM	> 12500	–	–	–	–	–
NC1(CNc2cc(N3CCS(=O)(=O)c4ccccc4C3)nc3ccncc23)COC1	99000 nM	12 nM	8250	–	–	–	–	–
Cc1ccc2nc(N3CCS(=O)(=O)c4cc(Cl)ccc4C3)cc(NCC3(N)COC3)c2c1	15000 nM	27 nM	560	–	–	–	–	–
Cc1ccc2nc(N3CCS(=O)(=O)c4ccc(O)cc4C3)cc(NCC3(N)COC3)c2c1	> 100000 nM	0.8 nM	> 125000	–	–	–	–	–
Cc1cc2c(NCC3(N)COC3)cc(N3CCS(=O)(=O)c4ccccc4C3)nc2cc1F	64000 nM	21 nM	3050	–	–	–	–	–
Cc1cc2c(NCC3(N)COC3)cc(N3CCS(=O)(=O)c4ccccc4C3)nc2c(F)c1F	53000 nM	510 nM	104	–	–	–	–	–
Cc1ccc2c(c1)S(=O)(=O)CCN(c1cc(NCC3(N)COC3)c3cc(C)ccc3n1)C2	91000 nM	5 nM	18200	–	–	–	–	–
Cc1ccc2nc(N3CCS(=O)(=O)c4ccccc4C3)nc(NCC(C)(C)N)c2c1	20000 nM	16 nM	1250	–	–	–	–	–
CC(C)(O)c1ccc2nc(N3CCS(=O)(=O)c4ccccc4C3)cc(NCC3(N)COC3)c2c1	> 100000 nM	> 100000 nM	< 1	–	–	–	–	–
NC1(CNc2cc(N3CCS(=O)(=O)c4ccccc4C3)nc3ccc(Cl)cc23)COC1	87000 nM	34 nM	2560	–	–	–	–	–
Cc1ccc2cc(N3CCS(=O)(=O)c4ccccc4C3)nc(NCC3(N)COC3)c2c1	81000 nM	220 nM	370	–	–	–	–	–
Cc1ccc2nc(N3CCS(=O)(=O)c4ccccc4C3)cc(NCC3(N)COC3)c2c1F	93000 nM	23 nM	4040	–	–	–	–	–
COc1ccc2c(c1)S(=O)(=O)CCN(c1cc(NCC3(N)COC3)c3cc(C)ccc3n1)C2	92000 nM	1 nM	92000	–	–	–	–	–
Cc1ccc2nc(N3CCS(=O)(=O)c4ccccc4C3)nc(NCC3(N)CCC3)c2c1	21000 nM	100 nM	210	–	–	–	–	–
NC1(CNc2cc(N3CCS(=O)(=O)c4ccccc4C3)nc3ccc(CO)cc23)COC1	> 100000 nM	2 nM	> 50000	–	–	–	–	–
